Reference: ChEMBL document CHEMBL3853342, “Design, synthesis and biological evaluation of novel benzo-α-pyrone containing piperazine derivatives as potential BRAFV600E inhibitors” (Bioorg Med Chem Lett, 2016)
Calls of active or inactive are those of the source. No cut-off for these calls is given here.

Columns and labels:
[1] = Antiproliferative activity against human A375 cells assessed as cell growth inhibition after 24 hrs by MTT assay; assay type: functional, cell-based; settings: A-375, 24 h
[2] = Antiproliferative activity against human WM1361 cells assessed as cell growth inhibition after 24 hrs by MTT assay; assay type: functional, cell-based; settings: WM1361, 24 h
[3] = Antiproliferative activity against human WM266.4 cells harboring BRAF V600E mutant assessed as cell growth inhibition after 24 hrs by MTT assay; assay type: functional, cell-based; settings: WM 266-4, 24 h
[4] = biological target: Serine/threonine-protein kinase B-raf (Homo sapiens, UniProt P15056, V600E); test: Inhibition of human recombinant GST-tagged BRAF catalytic domain (416 to 766 residues) V600E mutant expressed in baculovirus expression system preincubated for 1 hr followed by human full length recombinant N-terminal His-tagged MEK1 substrate addition measured after 25 mins by gel electrophoresis method
Serine/threonine-protein kinase B-raf, sequence (P15056 2-766 V600E limits assumed): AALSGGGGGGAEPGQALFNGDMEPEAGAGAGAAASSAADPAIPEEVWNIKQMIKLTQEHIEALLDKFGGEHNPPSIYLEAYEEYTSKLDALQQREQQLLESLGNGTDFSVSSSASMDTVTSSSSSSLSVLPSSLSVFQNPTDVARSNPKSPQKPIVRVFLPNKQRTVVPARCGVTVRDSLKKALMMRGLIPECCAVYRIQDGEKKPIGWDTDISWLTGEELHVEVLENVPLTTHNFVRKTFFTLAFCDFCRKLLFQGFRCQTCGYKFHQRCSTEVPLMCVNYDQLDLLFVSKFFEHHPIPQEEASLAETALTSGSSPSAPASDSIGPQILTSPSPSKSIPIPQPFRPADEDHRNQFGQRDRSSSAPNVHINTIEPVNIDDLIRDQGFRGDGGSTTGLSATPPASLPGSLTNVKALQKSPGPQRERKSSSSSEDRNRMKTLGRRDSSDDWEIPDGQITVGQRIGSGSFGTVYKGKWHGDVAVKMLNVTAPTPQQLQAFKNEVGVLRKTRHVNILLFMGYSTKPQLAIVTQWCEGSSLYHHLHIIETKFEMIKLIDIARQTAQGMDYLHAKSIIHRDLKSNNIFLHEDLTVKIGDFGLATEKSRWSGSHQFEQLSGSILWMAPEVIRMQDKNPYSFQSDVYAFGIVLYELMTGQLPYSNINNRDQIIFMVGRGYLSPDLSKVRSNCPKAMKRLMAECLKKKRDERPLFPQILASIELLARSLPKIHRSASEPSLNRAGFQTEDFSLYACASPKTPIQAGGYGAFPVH

[5] = Cytotoxicity against human 293T cells assessed as cell growth inhibition after 24 hrs by MTT assay; assay type: toxicity, cell-based, HEK-293T
WM 266-4 [6] = test: Induction of apoptosis in human WM266.4 cells assessed as necrotic cells at 4 uM after 24 hrs by Annexin V-FITC/propidium iodide based flow cytometric analysis (reference value: 0.435 %); assay type: functional
Summary of the method: (§1)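 Apoptosis in WM266-4 (BRAF V600E) cells after 24 h at 0, 2, 4 or 8 µM, by Annexin V-FITC/PI dual staining and flow cytometry. Percentages of apoptotic cells were calculated. Three independent experiments.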

[7] = Induction of apoptosis in human WM1361 cells assessed as viable cells at 40 uM after 24 hrs by Annexin V-FITC/propidium iodide based flow cytometric analysis (reference value: 95.2 %); assay type: functional; settings: WM1361, 24 h, read-out: Activity
[8] = Induction of apoptosis in human WM1361 cells assessed as late apoptotic cells at 20 uM after 24 hrs by Annexin V-FITC/propidium iodide based flow cytometric analysis (reference value: 2.96 %); assay type: functional
WM 266-4 [9] = test: Induction of apoptosis in human WM266.4 cells assessed as viable cells at 2 uM after 24 hrs by Annexin V-FITC/propidium iodide based flow cytometric analysis (reference value: 92.9 %); assay type: functional; settings: WM 266-4, 24 h, read-out: Activity; summary of the method: as §1
WM 266-4 [10] = test: Induction of apoptosis in human WM266.4 cells assessed as early apoptotic cells at 8 uM after 24 hrs by Annexin V-FITC/propidium iodide based flow cytometric analysis (reference value: 1.60 %); assay type: functional; summary of the method: as §1
[11] = Cell cycle arrest in human WM266.4 cells assessed as accumulation at G2/M phase at 4 uM after 36 hrs by propidium iodide staining based FACS analysis (reference value: 5.79 %); assay type: functional; settings: WM 266-4
WM 266-4 [12] = test: Induction of apoptosis in human WM266.4 cells assessed as early apoptotic cells at 2 uM after 24 hrs by Annexin V-FITC/propidium iodide based flow cytometric analysis (reference value: 1.60 %); assay type: functional; summary of the method: as §1
[13] = Induction of apoptosis in human WM1361 cells assessed as viable cells at 60 uM after 24 hrs by Annexin V-FITC/propidium iodide based flow cytometric analysis (reference value: 95.2 %); assay type: functional; settings: WM1361, 24 h, read-out: Activity
[14] = Induction of apoptosis in human WM1361 cells assessed as early apoptotic cells at 20 uM after 24 hrs by Annexin V-FITC/propidium iodide based flow cytometric analysis (reference value: 1.02 %); assay type: functional
WM 266-4 [15] = test: Induction of apoptosis in human WM266.4 cells assessed as viable cells at 4 uM after 24 hrs by Annexin V-FITC/propidium iodide based flow cytometric analysis (reference value: 92.9 %); assay type: functional; settings: WM 266-4, 24 h, read-out: Activity; summary of the method: as §1
[16] = Induction of apoptosis in human WM1361 cells assessed as necrotic cells at 40 uM after 24 hrs by Annexin V-FITC/propidium iodide based flow cytometric analysis (reference value: 0.860 %); assay type: functional
WM 266-4 [17] = test: Induction of apoptosis in human WM266.4 cells assessed as late apoptotic cells at 8 uM after 24 hrs by Annexin V-FITC/propidium iodide based flow cytometric analysis (reference value: 5.04 %); assay type: functional; summary of the method: as §1
[18] = Cell cycle arrest in human WM266.4 cells assessed as accumulation at S phase at 8 uM after 12 hrs by propidium iodide staining based FACS analysis (reference value: 29.51 %); settings: WM 266-4
[19] = Induction of apoptosis in human WM1361 cells assessed as early apoptotic cells at 60 uM after 24 hrs by Annexin V-FITC/propidium iodide based flow cytometric analysis (reference value: 1.02 %); assay type: functional
[20] = Cell cycle arrest in human WM266.4 cells assessed as accumulation at G0/G1 phase at 8 uM after 36 hrs by propidium iodide staining based FACS analysis (reference value: 64.70 %); settings: WM 266-4
[21] = Cell cycle arrest in human WM266.4 cells assessed as accumulation at G2/M phase at 2 uM after 24 hrs by propidium iodide staining based FACS analysis (reference value: 14.39 %); assay type: functional; settings: WM 266-4
Summary of the method: (§2)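 WM266-4 (BRAF V600E melanoma) cells exposed to 0, 2, 4 or 8 µM for 24 h. Cell-cycle distribution by flow cytometry, with G1, S and G2/M fractions gated. Three independent experiments.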

[22] = Induction of apoptosis in human WM1361 cells assessed as early apoptotic cells at 40 uM after 24 hrs by Annexin V-FITC/propidium iodide based flow cytometric analysis (reference value: 1.02 %); assay type: functional
[23] = Induction of apoptosis in human WM1361 cells assessed as necrotic cells at 60 uM after 24 hrs by Annexin V-FITC/propidium iodide based flow cytometric analysis (reference value: 0.860 %); assay type: functional
[24] = Cell cycle arrest in human WM266.4 cells assessed as accumulation at G2/M phase at 8 uM after 24 hrs by propidium iodide staining based FACS analysis (reference value: 14.39 %); assay type: functional; settings: WM 266-4; summary of the method: as §2
[25] = Cell cycle arrest in human WM266.4 cells assessed as accumulation at S phase at 4 uM after 24 hrs by propidium iodide staining based FACS analysis (reference value: 29.03 to 29.51%); assay type: functional; settings: WM 266-4; summary of the method: as §2
[26] = Cell cycle arrest in human WM266.4 cells assessed as accumulation at G0/G1 phase at 4 uM after 24 hrs by propidium iodide staining based FACS analysis (reference value: 56.58 to 64.70%); assay type: functional; settings: WM 266-4; summary of the method: as §2
WM 266-4 [27] = test: Induction of apoptosis in human WM266.4 cells assessed as late apoptotic cells at 2 uM after 24 hrs by Annexin V-FITC/propidium iodide based flow cytometric analysis (reference value: 5.04 %); assay type: functional; summary of the method: as §1
[28] = Cell cycle arrest in human WM266.4 cells assessed as accumulation at G2/M phase at 8 uM after 12 hrs by propidium iodide staining based FACS analysis (reference value: 5.79 %); settings: WM 266-4
WM 266-4 [29] = test: Induction of apoptosis in human WM266.4 cells assessed as necrotic cells at 8 uM after 24 hrs by Annexin V-FITC/propidium iodide based flow cytometric analysis (reference value: 0.435 %); assay type: functional; summary of the method: as §1
WM 266-4 [30] = test: Induction of apoptosis in human WM266.4 cells assessed as increase in apoptotic cells after 24 hrs by Annexin V-FITC/propidium iodide based flow cytometric analysis; assay type: functional, cell-based; summary of the method: as §1
[31] = Cell cycle arrest in human WM266.4 cells assessed as accumulation at G0/G1 phase at 2 uM after 24 hrs by propidium iodide staining based FACS analysis (reference value: 56.58 %); assay type: functional; settings: WM 266-4; summary of the method: as §2
WM 266-4 [32] = test: Induction of apoptosis in human WM266.4 cells assessed as DNA fragmentation up to 8 uM after 24 hrs by agarose gel electrophoresis; assay type: functional, cell-based
Summary of the method: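 DNA ladder assay: WM266-4 cells cultured at 37 °C for 24 h with 0, 2, 4 or 8 µM. DNA isolated and run on 2.0% agarose gel beside 2000 bp and 15000 bp markers. Untreated cells served as control.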

WM 266-4 [33] = test: Induction of apoptosis in human WM266.4 cells assessed as necrotic cells at 2 uM after 24 hrs by Annexin V-FITC/propidium iodide based flow cytometric analysis (reference value: 0.435 %); assay type: functional; summary of the method: as §1
[34] = Cell cycle arrest in human WM266.4 cells assessed as accumulation at S phase at 8 uM after 24 hrs by propidium iodide staining based FACS analysis (reference value: 29.03 %); assay type: functional; settings: WM 266-4; summary of the method: as §2
[35] = Induction of apoptosis in human WM1361 cells assessed as necrotic cells at 20 uM after 24 hrs by Annexin V-FITC/propidium iodide based flow cytometric analysis (reference value: 0.860 %); assay type: functional
WM 266-4 [36] = test: Induction of apoptosis in human WM266.4 cells assessed as early apoptotic cells at 4 uM after 24 hrs by Annexin V-FITC/propidium iodide based flow cytometric analysis (reference value: 1.60 %); assay type: functional; summary of the method: as §1
[37] = Cell cycle arrest in human WM266.4 cells assessed as accumulation at S phase at 8 uM after 36 hrs by propidium iodide staining based FACS analysis (reference value: 29.51 %); settings: WM 266-4
[38] = Cell cycle arrest in human WM266.4 cells assessed as accumulation at S phase at 2 uM after 24 hrs by propidium iodide staining based FACS analysis (reference value: 29.03 %); assay type: functional; settings: WM 266-4; summary of the method: as §2
[39] = Induction of apoptosis in human WM1361 cells assessed as late apoptotic cells at 60 uM after 24 hrs by Annexin V-FITC/propidium iodide based flow cytometric analysis (reference value: 2.96 %); assay type: functional
[40] = Induction of apoptosis in human WM1361 cells assessed as viable cells at 20 uM after 24 hrs by Annexin V-FITC/propidium iodide based flow cytometric analysis (reference value: 95.2 %); assay type: functional; settings: WM1361, 24 h, read-out: Activity
WM 266-4 [41] = test: Induction of apoptosis in human WM266.4 cells assessed as late apoptotic cells at 4 uM after 24 hrs by Annexin V-FITC/propidium iodide based flow cytometric analysis (reference value: 5.04 %); assay type: functional; summary of the method: as §1
[42] = Cell cycle arrest in human WM266.4 cells assessed as accumulation at G2/M phase at 4 uM after 24 hrs by propidium iodide staining based FACS analysis (reference value: 5.79 to 14.39%); assay type: functional; settings: WM 266-4; summary of the method: as §2
WM 266-4 [43] = test: Induction of apoptosis in human WM266.4 cells assessed as viable cells at 8 uM after 24 hrs by Annexin V-FITC/propidium iodide based flow cytometric analysis (reference value: 92.9 %); assay type: functional; settings: WM 266-4, 24 h, read-out: Activity; summary of the method: as §1
[44] = Induction of apoptosis in human WM1361 cells assessed as late apoptotic cells at 40 uM after 24 hrs by Annexin V-FITC/propidium iodide based flow cytometric analysis (reference value: 2.96 %); assay type: functional
[45] = Cell cycle arrest in human WM266.4 cells assessed as accumulation at G0/G1 phase at 8 uM after 24 hrs by propidium iodide staining based FACS analysis (reference value: 56.58 %); assay type: functional; settings: WM 266-4; summary of the method: as §2
[46] = Cell cycle arrest in human WM266.4 cells assessed as accumulation at G0/G1 phase at 8 uM after 12 hrs by propidium iodide staining based FACS analysis (reference value: 64.70 %); settings: WM 266-4

## O=c1oc2ccccc2c(N2CCN(c3ccccc3)CC2)c1CO
[1]
  IC50: 17.2 µM
[2]
  IC50: > 50 µM
[3]
  IC50: 16.6 µM
[4]
  IC50: 8.93 µM
[5]
  CC50 at 24 h: > 50 µM

## COc1cccc(N2CCN(c3c(CO)c(=O)oc4ccccc34)CC2)c1
[1]
  IC50: 6.51 µM
[2]
  IC50: 38.1 µM
[3]
  IC50: 5.33 µM
[4]
  IC50: 1.76 µM
[5]
  CC50 at 24 h: > 50 µM

## O=c1oc2ccccc2c(N2CCN(c3ccc(F)cc3)CC2)c1CO
[1]
  IC50: 24.7 µM
[2]
  IC50: > 50 µM
[3]
  IC50: 23.4 µM
[4]
  IC50: 17.8 µM
[5]
  CC50 at 24 h: > 50 µM

## O=c1oc2ccccc2c(N2CCN(C(c3ccccc3)c3ccccc3)CC2)c1CO
WM 266-4 [6]
  Activity: 1.88%
[7]
  viability at 40 µM: 92.9%
[1]
  IC50: 2.24 µM
[8]
  Activity: 3.36%
WM 266-4 [9]
  viability at 2 µM: 67%
WM 266-4 [10]
  Activity: 27.1%
[11]
  Activity: 2.41%
WM 266-4 [12]
  Activity: 13.4%
[13]
  viability at 60 µM: 91.8%
[14]
  Activity: 1.16%
WM 266-4 [15]
  viability at 4 µM: 52.5%
[16]
  Activity: 1.15%
WM 266-4 [17]
  Activity: 32.7%
[18]
  Activity: 21.6%
[19]
  Activity: 1.61%
[20]
  Activity: 89.3%
[21]
  Activity: 12.6%
[22]
  Activity: 0.856%
[23]
  Activity: 1.31%
[24]
  Activity: 11.1%
[2]
  IC50: 21.1 µM
[3]
  IC50: 1.35 µM
[25]
  Activity: 5.88%
[26]
  Activity: 76.4%
WM 266-4 [27]
  Activity: 14.5%
[28]
  Activity: 12.2%
WM 266-4 [29]
  Activity: 3.07%
WM 266-4 [30]
  Activity: Dose-dependent effect
[31]
  Activity: 65.8%
WM 266-4 [32]
  Activity: Active
WM 266-4 [33]
  Activity: 5.06%
[34]
  Activity: 6.48%
[35]
  Activity: 1.36%
WM 266-4 [36]
  Activity: 24.4%
[37]
  Activity: 8.26%
[38]
  Activity: 21.6%
[39]
  Activity: 5.29%
[4]
  IC50: 0.37 µM
[40]
  viability at 20 µM: 94.1%
WM 266-4 [41]
  Activity: 21.2%
[42]
  Activity: 7.56%
WM 266-4 [43]
  viability at 8 µM: 37.1%
[44]
  Activity: 5.11%
[45]
  Activity: 82.4%
[5]
  CC50 at 24 h: > 50 µM
[46]
  Activity: 66.2%
